Published values collected from several papers.
Each line is one published result; the experiments were not run side by side.
PKN1: Serine/threonine-protein kinase N1 (PKN1, Homo sapiens, UniProt Q16512)
CA9: Carbonic anhydrase 9 (CA9, Homo sapiens, UniProt Q16790)
PRSS1: Serine protease 1 (PRSS1, Bos taurus, UniProt P00760)
SIRT5: NAD-dependent protein deacylase sirtuin-5, mitochondrial (SIRT5, Homo sapiens, UniProt Q9NXA8)

Compound | target | test | conditions | IC50 [nM]
O=C(c1ccc(Nc2nccc(-c3cc4ccccc4s3)n2)cc1)N1CCC(N2CCCC2)CC1 | PKN1 | enzyme activity, inhibitor | – | 49
NS(=O)(=O)c1cc(NC(=O)CCc2nnc(-c3ccc(Cl)cc3)o2)ccc1O | CA9 | enzyme activity, inhibitor | – | 30.2
COc1ccc(C2=NN(C3CCCCCC3)C(=O)[C@@H]3CC=CC[C@H]23)cc1-c1ccc(C(=O)NCC(N)=O)cc1 (relative stereo) | 3',5'-cyclic-AMP phosphodiesterase 4C (PDE4C, Homo sapiens, UniProt Q08493) | enzyme activity, inhibitor | – | 1000
CCCC[C@H](NC(=O)[C@H](C)c1c(C)[nH]c2ccc(O)cc12)c1ncc(-c2cc3ccccc3nc2OC)[nH]1 | Histone deacetylase 9 (HDAC9, Homo sapiens, UniProt Q9UKV0) | enzyme activity, inhibitor | – | > 45000
N#CCNC(=O)c1ccc(-c2ccnc(Nc3ccc(N4CCOCC4)cc3)n2)cc1 | PKN1 | enzyme activity, inhibitor | – | 278
Cc1ccc(C(=O)NCCC(=O)NCc2cc(S(N)(=O)=O)ccc2F)c(O)c1 | CA9 | enzyme activity, inhibitor | – | 1660
CCc1ccc(/C=N/n2c(C)nc3ccc(C)cc3c2=O)s1 | PRSS1 | enzyme activity, inhibitor | – | 224000
CN1CCN(Cc2ccc(-c3cnc4[nH]cc(-c5ccc6[nH]ccc6c5)c4c3)cc2)CC1 | PKN1 | enzyme activity, inhibitor | – | 178
CC(OC(=O)C1CCCN(C(=O)c2ccc(Cl)cc2)C1)C(=O)Nc1ccc(S(N)(=O)=O)cc1 (stereo not drawn) | CA9 | enzyme activity, inhibitor | – | 42.7
Cc1cnc(-c2ccc(-c3ccc(NC(=O)Nc4c(F)cc(F)cc4F)cc3F)c3c2C(=O)NC3)[nH]1 | Tyrosine-protein kinase HCK (HCK, Homo sapiens, UniProt P08631) | enzyme activity, inhibitor | – | 2.5
Cc1nc2ccc(Br)cc2c(=O)n1/N=C/c1ccc(C(=O)O)cc1 | PRSS1 | enzyme activity, inhibitor | – | 213000
CCOCc1nc(O)c(-c2nnc(Cc3ccc(Cl)cn3)o2)c(O)c1-c1c(OC)cccc1OC | Histamine H1 receptor (HRH1, Homo sapiens, UniProt P35367) | ligand displacement, radioligand | – | > 30000
CC(C)C(=O)Nc1ccc(C(=O)N2CCC(C(=O)Nc3ccc(S(N)(=O)=O)cc3)CC2)cc1 | CA9 | enzyme activity, inhibitor | – | 37.2
Cc1c[nH]c2nc(Nc3ccc(N4CCN(C)CC4)c(F)c3)nc(-c3cccc(CC#N)c3)c12 | PKN1 | enzyme activity, inhibitor | – | 187
CC1Cc2cc(-c3cn(C)nn3)ccc2N1Cc1ccoc1C(=O)Nc1ccc(S(N)(=O)=O)cc1 (stereo not drawn) | CA9 | enzyme activity, inhibitor | – | 132
CN/C(=N/CCSCc1nc[nH]c1C)NC#N | Solute carrier family 22 member 7 (SLC22A7, Homo sapiens, UniProt Q9Y694) | transporter uptake, inhibitor | – | 22000
COc1ccc2c(Oc3ccc4c(C(=O)Nc5ccccc5N)cccc4c3)ccnc2c1 | Inward rectifier potassium channel 2 (KCNJ2, Homo sapiens, UniProt P63252) | ion current, inhibitor | – | > 10000
COc1ccc2cc(/C=N/n3c(C)nc4ccc(Br)cc4c3=O)ccc2c1 | PRSS1 | enzyme activity, inhibitor | – | 40700
CC[C@@H](C(=O)Nc1ccc(C(N)=O)c(F)c1)n1cc(OC)c(-c2cc(Cl)ccc2-n2cc(C(F)(F)F)nn2)cc1=O | Urokinase-type plasminogen activator (PLAU, Homo sapiens, UniProt P00749) | enzyme activity, inhibitor | – | > 10000
O=C(NO)c1ccc(CN(c2cnccn2)c2cnccn2)cc1 | SIRT5 | enzyme activity, inhibitor | – | > 10000

Compound | target | test | conditions | IC50 [nM]
COc1ccc(C(=O)N2CCCC(C(=O)Nc3cc(S(N)(=O)=O)ccc3O)C2)c2ccccc12 (stereo not drawn) | CA9 | enzyme activity, inhibitor | – | 2610
CN1CCC(Nc2nc(Nc3ccc(Oc4ccccc4)cc3)c3c(=O)[nH]cc(Br)c3n2)CC1 | PKN1 | enzyme activity, inhibitor | – | 101
COC(=O)C1CCCCN1C(=O)c1cccc(NC(=O)CSc2ccc(S(N)(=O)=O)cc2)c1 (stereo not drawn) | CA9 | enzyme activity, inhibitor | – | 91
O=C(Nc1ccncc1)c1cc2ccccc2o1 | Amine oxidase [flavin-containing] B (MAOB, Homo sapiens, UniProt P27338) | enzyme activity, inhibitor, fluorescence | – | 6900
Cc1ccc(S(=O)(=O)N=C2C=C(Sc3nnc[nH]3)C(=O)c3ccccc32)cc1 | Induced myeloid leukemia cell differentiation protein Mcl-1 (MCL1, Homo sapiens, UniProt Q07820) | ligand displacement, FP | – | 450
O=c1c(O)c(-c2ccc(O)c(O)c2)oc2cc(O)cc(O)c12 | Sulfotransferase 1A1 (SULT1A1, Homo sapiens, UniProt P50225, R213H) | enzyme activity, inhibitor | – | 232
COc1cc2c(c(OC)c1OC)-c1c(cc3c(c1OC)OCO3)C[C@H](C)[C@](C)(O)[C@H]2OC(=O)c1ccccc1 | Cytochrome P450 3A5 (CYP3A5, Homo sapiens, UniProt P20815) | enzyme activity, inhibitor | 15 min, pH 7.4 | 370
O=C1NC(=O)C(c2cnc3ccccn23)=C1c1cn2c3c(cc(F)cc13)CN(C(=O)N1CCCCC1)CC2 | PKN1 | enzyme activity, inhibitor | – | 108
CN1CCN(c2ccc(Nc3ncc4cc(C#N)c(=O)n(C5CCCC5)c4n3)cc2)CC1 | PKN1 | enzyme activity, inhibitor | – | 7050
NS(=O)(=O)c1ccc(NC2=NC(=O)/C(=C\c3ccc(C(=O)O)cc3)S2)cc1 | CA9 | enzyme activity, inhibitor | – | 122
CC(NC(=O)c1ccccc1/N=C/c1c(O)ccc2ccccc12)c1ccccc1 (stereo not drawn) | SIRT5 | enzyme activity, inhibitor, HPLC | – | > 100000
NS(=O)(=O)c1cc(C(=O)N2CCCCC2C(=O)Nc2cc(Cl)ccc2Cl)ccc1F (stereo not drawn) | CA9 | enzyme activity, inhibitor | – | 30.2
COc1ccc(-c2nsc(NC(=O)[C@@H]3C[C@H]3C)c2C)cc1 | Metabotropic glutamate receptor 4 (GRM4, Homo sapiens, UniProt Q14833) | calcium signal, antagonist | – | > 12500
O=C(O)c1ccc(-c2c[nH]c3ncc(-c4ccccc4)cc23)cc1C1CCCC1 | PKN1 | enzyme activity, inhibitor | – | 220
CCNC(=O)[C@H](CCCNC(=N)CCl)NC(=O)c1ccccc1 | Protein-arginine deiminase type-4 (PADI4, Homo sapiens, UniProt Q9UM07) | enzyme activity, inhibitor | – | 4100
Cc1nc2ccc(Cl)cc2c(=O)n1NC(=O)CCl | PRSS1 | enzyme activity, inhibitor | – | 97900
COc1ccc(S(=O)(=O)N2Cc3cc(O)c(O)cc3CC2C(=O)NO)cc1 (stereo not drawn) | Matrix metalloproteinase-9 (MMP9, Homo sapiens, UniProt P14780) | enzyme activity, inhibitor | – | > 1000
COc1cc(/C=N/n2c(C)nc3ccc(C)cc3c2=O)cc([N+](=O)[O-])c1O | PRSS1 | enzyme activity, inhibitor | – | 55700
Cc1cc(Nc2cc(CN3CCOCC3)c3nc(C)c(Cc4ccc(Cl)cc4F)n3n2)n[nH]1 | PKN1 | enzyme activity, inhibitor | – | 4070
